Assay results as given in ChEMBL document CHEMBL1122153, “Novel dimeric derivatives of leucomycins and tylosin, sixteen-membered macrolides” (1982).
Converted amounts (≈) assume the structure as drawn.

What was measured:
Format in all cases: functional
Bacillus subtilis = assay: Minimum inhibitory concentration (MIC) required to inhibit the growth of Bacillus subtilis PCI 219 by using nutrient agar as growth medium
Escherichia coli [1] = assay: Minimum inhibitory concentration (MIC) required to inhibit the growth of Escherichia coli NIHJ using nutrient agar as growth medium
Escherichia coli [2] = assay: Inhibition of 10,11,12,13-[3H]tetrahydroleucomycin A3 binding to Escherichia coli Ribosome; conditions: read-out: ID50
How it was run: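 Competition binding of [3H]tetrahydroleucomycin A3 to E. coli ribosomes. ID50 is the concentration of test agent giving 50% inhibition of radioligand binding.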

Klebsiella pneumoniae = assay: Minimum inhibitory concentration (MIC) required to inhibit the growth of Klebsiella pneumoniae PCI 602 using nutrient agar as growth medium
Micrococcus luteus = assay: Minimum inhibitory concentration (MIC) required to inhibit the growth of Sarcina lutea PCI 1001 by using nutrient agar as growth medium
Staphylococcus aureus = assay: Minimum inhibitory concentration (MIC) required to inhibit the growth of Staphylococcus aureus FDA 209P by using nutrient agar as growth medium

MIC (Bacillus subtilis) [µg/mL] | MIC (Escherichia coli [1]) [µg/mL] | IC50 (Escherichia coli [2]) [µg/mL] | MIC (Klebsiella pneumoniae) [µg/mL] | MIC (Micrococcus luteus) [µg/mL] | MIC (Staphylococcus aureus) [µg/mL] | SMILES
12.5 (≈ 8.18 µM) | > 100 | 0.02 (≈ 0.0131 µM) | > 100 | 12.5 (≈ 8.18 µM) | 50 (≈ 32.7 µM) | CCCC(=O)OC1C(C)OC(OC2C(C)OC(O[C@@H]3[C@H](CCNCC[C@H]4C[C@@H](C)[C@@H](O)/C=C/C=C/C[C@@H](C)OC(=O)C[C@@H](O)[C@H](OC)[C@H]4OC4OC(C)C(OC5CC(C)(O)C(OC(=O)CCC)C(C)O5)C(N(C)C)C4O)C[C@H](C)[C@H](O)/C=C/C=C/C[C@H](C)OC(=O)C[C@H](O)[C@H]3OC)C(O)C2N(C)C)CC1(C)O (some centres undefined)
0.2 (≈ 0.259 µM) | 25 (≈ 32.4 µM) | 0.0012 (≈ 0.00155 µM) | 25 (≈ 32.4 µM) | < 0.1 | < 0.1 | CCCC(=O)OC1C(C)OC(OC2C(C)OC(O[C@H]3[C@@H](CC=O)C[C@@H](C)[C@@H](O)/C=C/C=C/C[C@@H](C)OC(=O)C[C@@H](O)[C@@H]3OC)C(O)C2N(C)C)CC1(C)O (some centres undefined)
25 (≈ 27.3 µM) | > 100 | – | > 100 | 6.25 (≈ 6.81 µM) | 50 (≈ 54.5 µM) | CC[C@H]1OC(=O)C[C@@H](O)[C@H](C)[C@@H](OC2OC(C)C(OC3CC(C)(O)C(O)C(C)O3)C(N(C)C)C2O)[C@@H](CCN)C[C@@H](C)C(=O)/C=C/C(C)=C/C1COC1OC(C)C(O)C(OC)C1OC (some centres undefined)
0.4 (≈ 0.483 µM) | 50 (≈ 60.4 µM) | – | 50 (≈ 60.4 µM) | < 0.1 | 0.4 (≈ 0.483 µM) | CO[C@@H]1[C@@H](OC2OC(C)C(OC3CC(C)(O)C(OC(=O)CC(C)C)C(C)O3)C(N(C)C)C2O)[C@@H](CC=O)C[C@@H](C)[C@@H](O)/C=C/C=C/C[C@@H](C)OC(=O)C[C@H]1OC(C)=O (some centres undefined)
25 (≈ 16.4 µM) | 50 (≈ 32.7 µM) | – | 100 (≈ 65.4 µM) | 0.78 (≈ 0.51 µM) | 3.12 (≈ 2.04 µM) | CC[C@@H]1OC(=O)C[C@H](O)[C@@H](C)[C@H](OC2OC(C)C(O)C(N(C)C)C2O)[C@H](CCNCC[C@H]2C[C@@H](C)C(=O)/C=C/C(C)=C/C(COC3OC(C)C(O)C(OC)C3OC)[C@@H](CC)OC(=O)C[C@@H](O)[C@H](C)[C@H]2OC2OC(C)C(O)C(N(C)C)C2O)C[C@H](C)C(=O)/C=C/C(C)=C/C1COC1OC(C)C(O)C(OC)C1OC (some centres undefined)
6.25 (≈ 3.81 µM) | > 100 | 0.1 (≈ 0.0609 µM) | > 100 | 25 (≈ 15.2 µM) | 100 (≈ 60.9 µM) | CO[C@@H]1[C@@H](OC2OC(C)C(OC3CC(C)(O)C(OC(=O)CC(C)C)C(C)O3)C(N(C)C)C2O)[C@@H](CCNCC[C@@H]2C[C@H](C)[C@H](O)/C=C/C=C/C[C@H](C)OC(=O)C[C@H](OC(C)=O)[C@@H](OC)[C@@H]2OC2OC(C)C(OC3CC(C)(O)C(OC(=O)CC(C)C)C(C)O3)C(N(C)C)C2O)C[C@@H](C)[C@@H](O)/C=C/C=C/C[C@@H](C)OC(=O)C[C@H]1OC(C)=O (some centres undefined)
50 (≈ 60.3 µM) | > 100 | – | > 100 | > 100 | > 100 | CO[C@@H]1[C@@H](OC2OC(C)C(OC3CC(C)(O)C(OC(=O)CC(C)C)C(C)O3)C(N(C)C)C2O)[C@@H](CCN)C[C@@H](C)[C@@H](O)/C=C/C=C/C[C@@H](C)OC(=O)C[C@H]1OC(C)=O (some centres undefined)
6.25 (≈ 7.68 µM) | > 100 | – | > 100 | 1.56 (≈ 1.92 µM) | 6.25 (≈ 7.68 µM) | CC[C@H]1C[C@@H](C)[C@@H](O)/C=C/C=C/C[C@@H](C)OC(=O)C[C@@H](OC(C)=O)[C@H](OC)[C@H]1OC1OC(C)C(OC2CC(C)(O)C(OC(=O)CC(C)C)C(C)O2)C(N(C)C)C1O (some centres undefined)
> 100 | > 100 | – | > 100 | 25 (≈ 32.3 µM) | > 100 | CCCC(=O)OC1C(C)OC(OC2C(C)OC(O[C@H]3[C@@H](CCN)C[C@@H](C)[C@@H](O)/C=C/C=C/C[C@@H](C)OC(=O)C[C@@H](O)[C@@H]3OC)C(O)C2N(C)C)CC1(C)O (some centres undefined)
0.78 (≈ 0.851 µM) | 50 (≈ 54.6 µM) | 0.0004 (≈ 0.000437 µM) | 100 (≈ 109 µM) | < 0.1 | 0.78 (≈ 0.851 µM) | CC[C@H]1OC(=O)C[C@@H](O)[C@H](C)[C@@H](O[C@@H]2O[C@H](C)[C@@H](O[C@H]3C[C@@](C)(O)[C@@H](O)[C@H](C)O3)[C@H](N(C)C)[C@H]2O)[C@@H](CC=O)C[C@@H](C)C(=O)/C=C/C(C)=C/[C@@H]1CO[C@@H]1O[C@H](C)[C@@H](O)[C@@H](OC)[C@H]1OC [TYLOSIN]
